Test results from ChEMBL document CHEMBL1629608, “Variations in amino acid composition of antisense peptide-phosphorodiamidate morpholino oligomer affect potency against Escherichia coli in vitro and in vivo” (Antimicrob Agents Chemother, 2009).
Values after ≈ are worked out from the molar mass of the structure shown. Active and inactive are the calls of the source. The calls are words filed in the database; no cut-off is given here.

Key:
Escherichia coli [1] = assay: Antibacterial activity against Escherichia coli K-12 W3110 infected in ip dosed mouse assessed as reduction of bacterial level in blood administered 15 mins and 12 hrs postinfection; format: functional; settings: K-12 substr. W3110, Blood
Method in brief: (§1)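 Mice in groups of 3–7 were infected intraperitoneally with E. coli W3110 from an LB culture. They were dosed ip with 10–300 μg per dose at 15 min and 12 h postinfection. Controls were water or scrambled-sequence PPMO. Blood was taken at 2, 6, 12, 24 and 48 h, diluted and plated on LB for CFU/ml. Log CFU was compared by one-way ANOVA with Tukey-Kramer; mean ± SD.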

Escherichia coli [2] = assay: Antibacterial activity against Escherichia coli K-12 W3110 infected in mouse assessed as reduction of bacterial level in blood at 300 ug, ip administered 15 mins and 12 hrs postinfection measured after 6 hrs post dose relative to control; format: functional, K-12 substr. W3110; method in brief: as §1
Escherichia coli [3] = assay: Antibacterial activity against Escherichia coli K-12 W3110 infected in mouse assessed as reduction of bacterial level in blood at 300 ug, ip administered 15 mins and 12 hrs postinfection measured after 12 hrs post dose relative to control; format: functional, K-12 substr. W3110; method in brief: as §1
Escherichia coli [4] = assay: Antibacterial activity against Escherichia coli K-12 W3110 infected in mouse assessed as reduction of bacterial level in blood at 100 ug, ip administered 15 mins and 12 hrs postinfection measured after 2 hrs post dose relative to control; format: functional, organism-based; settings: K-12 substr. W3110; method in brief: as §1
Escherichia coli [5] = assay: Antibacterial activity against Escherichia coli K-12 W3110 infected in mouse assessed as reduction of bacterial level in blood at 300 ug, ip administered 15 mins and 12 hrs postinfection measured after 2 hrs post dose relative to control; format: functional, K-12 substr. W3110; method in brief: as §1
Escherichia coli [6] = assay: Antibacterial activity against Escherichia coli K-12 W3110 infected in mouse assessed as reduction of bacterial level in blood at 10 to 30 ug, ip administered 15 mins and 12 hrs postinfection measured after 2 hrs post dose relative to control; format: functional, organism-based; settings: K-12 substr. W3110; method in brief: as §1
[7] = Therapeutic index, ratio of LD50 for Escherichia coli K-12 W3110 infected mouse to ED50 for Escherichia coli K-12 W3110; settings: read-out: Ratio LD50/ED50
Escherichia coli [8] = assay: Antibacterial activity against Escherichia coli K-12 W3110 by microdilution method; format: functional; settings: K-12 substr. W3110
[9] = Toxicity in Escherichia coli K-12 W3110 infected ip dosed mouse; format: organism-based; settings: in vivo
Method in brief: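 E. coli K-12 W3110 was grown in LB broth for the inoculum and injected intraperitoneally into groups of 3–7 mice. Conjugates were given ip at 15 min and 12 h postinfection (10–300 μg per dose), with water or scrambled-sequence conjugate as controls. Blood drawn at 2, 6, 12, 24 and 48 h was diluted and plated on LB for CFU counts. Survival was followed by Kaplan-Meier, and log CFU was compared by ANOVA with Tukey-Kramer.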

Mus musculus = assay: Toxicity in Escherichia coli K-12 W3110 infected mouse at 15 mg/kg, ip; format: organism-based; set-up: dose 15 mg/kg, route intraperitoneal; settings: in vivo
Method in brief: (§2)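 Mice in groups of 3–7 were infected intraperitoneally with E. coli W3110 from an LB culture. They were treated ip at 15 min and 12 h postinfection with 10, 30, 100 or 300 μg per dose; 300 μg is noted as ~15 mg/kg. Controls were water or scrambled-sequence PPMO. Survival was followed to 48 h and analysed by the Kaplan-Meier method.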

Rattus norvegicus = assay: Toxicity in rat at 150 mg/kg, ip; settings: in vivo
Escherichia coli [10] = assay: Antibacterial activity against Escherichia coli K-12 W3110 infected in mouse assessed as increase of mouse survival at 30 ug, ip administered 15 mins and 12 hrs postinfection; format: functional, organism-based; settings: K-12 substr. W3110; method in brief: as §2
Escherichia coli [11] = assay: Antibacterial activity against Escherichia coli K-12 W3110 infected in mouse assessed as increase of mouse survival at 10 ug, ip administered 15 mins and 12 hrs postinfection; format: functional, organism-based; settings: K-12 substr. W3110; method in brief: as §2
Escherichia coli [12] = assay: Antibacterial activity against Escherichia coli K-12 W3110 infected in mouse assessed as reduction of bacterial level in blood at 30 ug, ip administered 15 mins and 12 hrs postinfection measured after 2 hrs post dose relative to control; format: functional, K-12 substr. W3110; set-up: scale not given: the % may be the effect or the level left; method in brief: as §1
Escherichia coli [13] = assay: Antibacterial activity against Escherichia coli K-12 W3110 infected in mouse assessed as reduction of bacterial level in blood at 30 to 300 ug, ip administered 15 mins and 12 hrs postinfection measured after 2 hrs post dose relative to control; format: functional, organism-based; settings: K-12 substr. W3110; method in brief: as §1
Escherichia coli [14] = assay: Antibacterial activity against Escherichia coli K-12 W3110 infected in mouse assessed as increase of mouse survival at 100 ug, ip administered 15 mins and 12 hrs postinfection; format: functional, organism-based; settings: K-12 substr. W3110; method in brief: as §2
Escherichia coli [15] = assay: Antibacterial activity against Escherichia coli K-12 W3110 infected in mouse assessed as increase of mouse survival at 300 ug, ip administered 15 mins and 12 hrs postinfection; format: functional, organism-based; settings: K-12 substr. W3110; method in brief: as §2
Escherichia coli [16] = assay: Antibacterial activity against Escherichia coli K-12 W3110 infected in mouse assessed as reduction of bacterial level in blood at 100 to 300 ug, ip administered 15 mins and 12 hrs postinfection; format: functional, K-12 substr. W3110; method in brief: as §1

| Structure (SMILES) | ED50 (Escherichia coli [1]) [mg/kg] | log10cfu (Escherichia coli [2]) | log10cfu (Escherichia coli [3]) | Activity (Escherichia coli [4]) | log10cfu (Escherichia coli [5]) | Activity (Escherichia coli [6]) | selectivity ratio [7] | MIC (Escherichia coli [8]) [µM] | LD50 [9] [mg/kg] | Activity (Mus musculus) | Activity (Rattus norvegicus) | Activity (Escherichia coli [10]) | Activity (Escherichia coli [11]) | Activity (Escherichia coli [12]) [%] | Activity (Escherichia coli [13]) | Activity (Escherichia coli [14]) | Activity (Escherichia coli [15]) | log10cfu (Escherichia coli [16]) |
| --- | --- | --- | --- | --- | --- | --- | --- | --- | --- | --- | --- | --- | --- | --- | --- | --- | --- | --- |
| Cc1cn([C@H]2CN(P(=O)(OC[C@@H]3CN(P(=O)(OC[C@@H]4CN(P(=O)(OC[C@@H]5CN(P(=O)(OC[C@@H]6CN(P(=O)(OC[C@@H]7CN(P(=O)(OC[C@@H]8CN(P(=O)(OC[C@@H]9CN(P(=O)(OC[C@@H]%10CNC[C@H](n%11cnc%12c(=O)[nH]c(N)nc%12%11)O%10)N(C)C)C[C@H](n%10cc(C)c(=O)[nH]c%10=O)O9)N(C)C)C[C@H](n9cnc%10c(=O)[nH]c(N)nc%109)O8)N(C)C)C[C@H](n8cnc9c(N)ncnc98)O7)N(C)C)C[C@H](n7cc(C)c(=O)[nH]c7=O)O6)N(C)C)C[C@H](n6cnc7c(N)ncnc76)O5)N(C)C)C[C@H](n5cnc6c(=O)[nH]c(N)nc65)O4)N(C)C)C[C@H](n4ccc(N)nc4=O)O3)N(C)C)C[C@@H](COP(=O)(N(C)C)N3C[C@@H](COP(=O)(N(C)C)N4C[C@@H](COP(=O)(N(C)C)N5CCN(C(=O)CCNC(=O)CCCCCNC(=O)[C@H](CCCNC(=N)N)NC(=O)[C@H](Cc6ccccc6)NC(=O)[C@H](CCCNC(=N)N)NC(=O)[C@H](CCCNC(=N)N)NC(=O)NC(=O)[C@H](Cc6ccccc6)NC(=O)[C@H](CCCNC(=N)N)NC(=O)[C@H](CCCNC(=N)N)NC(=O)NC(=O)[C@H](Cc6ccccc6)NC(=O)[C@H](CCCNC(=N)N)NC(=O)[C@H](CCCNC(=N)N)NC(=O)NC(=O)[C@H](Cc6ccccc6)NC(=O)[C@@H](N)CCCNC(=N)N)CC5)O[C@@H](n5ccc(N)nc5=O)C4)O[C@@H](n4cc(C)c(=O)[nH]c4=O)C3)O2)c(=O)[nH]c1=O (stereo not given in full) | 1.5 | 2 | 2 | Active | 2 | inactive | 200 | 0.625 (≈ 3.71 µg/mL) | 300 | Non-toxic |  |  |  |  |  |  |  |  |
| Cc1cn([C@H]2CNC[C@@H](COP(=O)(N(C)C)N3C[C@@H](COP(=O)(N(C)C)N4C[C@@H](COP(=O)(N(C)C)N5C[C@@H](COP(=O)(N(C)C)N6C[C@@H](COP(=O)(N(C)C)N7C[C@@H](COP(=O)(N(C)C)N8C[C@@H](COP(=O)(N(C)C)N9C[C@@H](COP(=O)(N(C)C)N%10C[C@@H](COP(=O)(N(C)C)N%11C[C@@H](COP(=O)(N(C)C)N%12C[C@@H](COP(=O)(N(C)C)N%13CCN(C(=O)CCNC(=O)CCCCCNC(=O)[C@H](CCCNC(=N)N)NC(=O)[C@H](Cc%14ccccc%14)NC(=O)[C@H](CCCNC(=N)N)NC(=O)[C@H](CCCNC(=N)N)NC(=O)NC(=O)[C@H](Cc%14ccccc%14)NC(=O)[C@H](CCCNC(=N)N)NC(=O)[C@H](CCCNC(=N)N)NC(=O)NC(=O)[C@H](Cc%14ccccc%14)NC(=O)[C@H](CCCNC(=N)N)NC(=O)[C@H](CCCNC(=N)N)NC(=O)NC(=O)[C@H](Cc%14ccccc%14)NC(=O)[C@@H](N)CCCNC(=N)N)CC%13)O[C@@H](n%13cc(C)c(=O)[nH]c%13=O)C%12)O[C@@H](n%12ccc(N)nc%12=O)C%11)O[C@@H](n%11cc(C)c(=O)[nH]c%11=O)C%10)O[C@@H](n%10ccc(N)nc%10=O)C9)O[C@@H](n9cnc%10c(N)ncnc%109)C8)O[C@@H](n8cnc9c(=O)[nH]c(N)nc98)C7)O[C@@H](n7cnc8c(N)ncnc87)C6)O[C@@H](n6cc(C)c(=O)[nH]c6=O)C5)O[C@@H](n5cnc6c(=O)[nH]c(N)nc65)C4)O[C@@H](n4cnc5c(=O)[nH]c(N)nc54)C3)O2)c(=O)[nH]c1=O (stereo not given in full) |  |  |  |  |  |  |  |  | 210 |  | Toxic |  |  |  |  |  |  |  |
| Cc1cn([C@H]2CN(P(=O)(OC[C@@H]3CN(P(=O)(OC[C@@H]4CN(P(=O)(OC[C@@H]5CN(P(=O)(OC[C@@H]6CN(P(=O)(OC[C@@H]7CN(P(=O)(OC[C@@H]8CN(P(=O)(OC[C@@H]9CN(P(=O)(OC[C@@H]%10CNC[C@H](n%11cnc%12c(=O)[nH]c(N)nc%12%11)O%10)N(C)C)C[C@H](n%10cc(C)c(=O)[nH]c%10=O)O9)N(C)C)C[C@H](n9cnc%10c(=O)[nH]c(N)nc%109)O8)N(C)C)C[C@H](n8cnc9c(N)ncnc98)O7)N(C)C)C[C@H](n7cc(C)c(=O)[nH]c7=O)O6)N(C)C)C[C@H](n6cnc7c(N)ncnc76)O5)N(C)C)C[C@H](n5cnc6c(=O)[nH]c(N)nc65)O4)N(C)C)C[C@H](n4ccc(N)nc4=O)O3)N(C)C)C[C@@H](COP(=O)(N(C)C)N3C[C@@H](COP(=O)(N(C)C)N4C[C@@H](COP(=O)(N(C)C)N5CCN(C(=O)CCNC(=O)CCCCCNC(=O)[C@H](CCCNC(=N)N)NC(=O)CCCCCNC(=O)[C@H](CCCNC(=N)N)NC(=O)CCCCCNC(=O)[C@H](CCCNC(=N)N)NC(=O)CCCCCNC(=O)[C@H](CCCNC(=N)N)NC(=O)CCCCCNC(=O)[C@H](CCCNC(=N)N)NC(=O)CCCCCNC(=O)[C@@H](N)CCCNC(=N)N)CC5)O[C@@H](n5ccc(N)nc5=O)C4)O[C@@H](n4cc(C)c(=O)[nH]c4=O)C3)O2)c(=O)[nH]c1=O (stereo not given in full) |  |  |  |  |  |  |  | 1.25 (≈ 6.84 µg/mL) |  |  |  | inactive | inactive | 88 | Active | Active | inactive | 3 |
